Test results: ChEMBL document CHEMBL3425510, “Discovery of bisamide-heterocycles as inhibitors of scavenger receptor BI (SR-BI)-mediated lipid uptake” (Bioorg Med Chem Lett, 2015)
≈ marks a conversion by molar mass, not a printed value. Calls of active or inactive are those of the source. No cut-off for these calls is given here.

What was measured:
[1] = target: T1, Scavenger receptor class B member 1 (Mus musculus, UniProt Q61009); assay: Inhibition of mouse SR-BI isoform 1 expressed in CHO cells assessed as reduction in transfer of fluorescent lipid DiI from human HDL particles into cells by fluorescence assay; format: cell-based
T1 sequence (Q61009 whole entry): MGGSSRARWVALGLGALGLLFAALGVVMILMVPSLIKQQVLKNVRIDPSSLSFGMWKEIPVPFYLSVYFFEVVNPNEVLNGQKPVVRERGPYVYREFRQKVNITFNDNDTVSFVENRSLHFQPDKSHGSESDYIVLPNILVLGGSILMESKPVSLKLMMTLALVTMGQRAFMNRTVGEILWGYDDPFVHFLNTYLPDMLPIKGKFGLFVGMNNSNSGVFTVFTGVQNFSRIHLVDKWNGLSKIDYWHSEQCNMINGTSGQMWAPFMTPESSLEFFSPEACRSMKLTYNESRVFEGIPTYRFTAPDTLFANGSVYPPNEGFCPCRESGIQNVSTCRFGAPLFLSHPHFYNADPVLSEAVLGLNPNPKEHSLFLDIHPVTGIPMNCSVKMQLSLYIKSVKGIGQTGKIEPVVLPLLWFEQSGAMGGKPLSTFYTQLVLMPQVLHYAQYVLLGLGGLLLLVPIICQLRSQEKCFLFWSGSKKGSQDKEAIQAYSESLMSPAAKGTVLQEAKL
Summary of the method: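 ldlA[mSR-BI] cells (CHO, lacking LDL receptor, overexpressing mouse SR-BI), 10,000 per well, plated overnight in F12K/5% FCS. Medium swapped to Ham's F12/0.5% fatty acid-free BSA/25 mM HEPES pH 7.4 with DiI-HDL at 10 μg protein/ml final. Compound pinned in, 3 h at 37 °C, then two PBS (+Ca/Mg) washes. Bottom-read fluorescence; normalized to DMSO and 1 μM BLT-1.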

[2] = Aqueous solubility in PBS buffer with 1% DMSO at 100 uM incubated for 24 hrs by UPLC-MS method; format: physicochemical
Summary of the method: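 Duplicate samples at 100 μM in PBS pH 7.4 with 1% DMSO, plus matching samples in 100% DMSO. Shaken 250 rpm for 24 h at room temperature. Quantified by UPLC-MS with SIR detection on a single quadrupole; PBS response fitted to a two-point calibration made from the DMSO samples.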

[3] = Stability in human plasma assessed as compound remaining at 5 uM after 5 hrs at 37 degC by UPLC-MS method; format: ADME, cell-free; details: read-out: Stability
Summary of the method: (§1)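 Plasma (human or mouse) diluted 50/50 with PBS pH 7.4, compound at 5 μM (0.95% acetonitrile, 0.05% DMSO). Run in duplicate, shaken 250 rpm at 37 °C. Sampled at 0 and 5 h; analysed by UPLC-MS with SIR detection.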

CHO [4] = assay: Inhibition of general receptor-mediated endocytosis in SR-BI isoform 1 expressing CHO cells assessed as effect on endocytosis of Alexa-594-labeled transferrin up to 35 uM; format: functional, cell-based; details: Cricetulus griseus
[5] = Stability in mouse plasma assessed as compound remaining at 5 uM after 5 hrs at 37 degC by UPLC-MS method; format: ADME, cell-free; details: read-out: Stability; summary of the method: as §1
[6] = target: T1, Scavenger receptor class B member 1; assay: Inhibition of mouse SR-BI isoform 1 expressed in CHO cells assessed as increase in binding of Alexa-488-labeled HDL particles to cells; format: cell-based
Summary of the method: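 ldlA[mSR-BI] cells (LDL receptor-deficient CHO overexpressing mouse SR-BI), 10,000/well in Ham's F12K/5% FCS, grown overnight. Medium swapped for Ham's F12/0.5% fatty acid-free BSA/25 mM HEPES pH 7.4 containing 10 ug/mL Alexa 488-HDL (dye bound covalently to apolipoprotein). Compounds pinned in, 1 uM BLT-1 as positive control, 3 h at 37°C. Cells washed twice with PBS (+Ca/Mg), bottom-read fluorescence, normalised to DMSO and BLT-1 wells.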

[7] = Stability in mouse liver microsomes assessed as compound remaining at 1 uM in presence of NADPH at 37 degC after 1 hr by UHPLC-MS method; format: ADME; details: read-out: Stability
Summary of the method: (§2)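 Liver microsomes (human or mouse) in PBS pH 7.4, final 1 μM compound, 0.3 mg/mL microsomes, 0.5 mM NADPH, 1% DMSO. Run in duplicate at 37 °C with 250 rpm shaking. Sampled at 0 and 1 h.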

[8] = Stability in human liver microsomes assessed as compound remaining at 1 uM in presence of NADPH at 37 degC after 1 hr by UHPLC-MS method; format: ADME; details: read-out: Stability; summary of the method: as §2
CHO [9] = assay: Cytotoxicity against CHO cells after 24 hrs; format: cell-based, Cricetulus griseus; details: chinese hamster

SMILES	IC50 [1] [µM]	also measured
CC(C(=O)NC1CCCC1)N(C(=O)Cn1nnc(-c2ccc3c(c2)OC(F)(F)O3)n1)C1CCCCC1 (stereo not drawn)	0.23	
COCC(=O)N1CCc2cc(-c3csc(NC(=O)c4cc(OC)cc(OC)c4)n3)ccc21		solubility kinetic at 24 h, 100 µM [2]: 0.57 µM (≈ 0.259 µg/mL)
COc1ccc(-c2nnn(CC(=O)N(C3CCCCC3)C(C)C(=O)N3CCCCC3)n2)cc1OC (stereo not drawn)	7.1	
COc1cccc(-c2nnn(CC(=O)N(C3CCCCC3)C(C)C(=O)NC3CCCC3)n2)c1 (stereo not drawn)	0.18	
C[C@H](C(=O)NC1CCCC1)N(C(=O)Cn1nnc(-c2ccc3c(c2)OCO3)n1)C1CCCCC1	0.017	remaining at 5 h, 5 µM [3]: > 99%; solubility kinetic at 24 h, 100 µM [2]: 28 µM (≈ 13.1 µg/mL); inhibition (CHO [4]): inactive; remaining at 5 h, 5 µM [5]: > 99%; EC50 [6]: 0.27 µM; remaining at 1 h, 1 µM [7]: < 1%; remaining at 1 h, 1 µM [8]: < 1%
CC(C(=O)NC1CCCC1)N(C(=O)Cn1nnc(-c2ccccc2Cl)n1)C1CCCCC1 (stereo not drawn)	3.8	
CC(C(=O)NC1CCCC1)N(C(=O)Cn1nnc(-c2ccc(Cl)cc2)n1)C1CCCCC1 (stereo not drawn)	0.17	
Cc1ccc(-c2nnn(CC(=O)N(C3CCCCC3)C(C)C(=O)NC3CCCC3)n2)cc1 (stereo not drawn)	0.49	
COc1ccc(-c2nnn(CC(=O)N(C)C(C)C(=O)NC3CCCC3)n2)cc1OC (stereo not drawn)	19	
COc1ccc(-c2nnn(CC(=O)N(C3CCCCC3)C(C)C(=O)N(C)C3CCCC3)n2)cc1OC (stereo not drawn)	1.6	
COc1ccc(-c2nnn(CC(=O)N(C3CCCCC3)C(C(=O)NC3CCCC3)C(C)C)n2)cc1OC (stereo not drawn)	> 25	
COc1ccc(-c2nnn(CC(=O)N(C3CCCCC3)C(C)C(=O)NC(C)C)n2)cc1OC (stereo not drawn)	0.81	
COc1ccc(-c2nnn(CC(=O)N(C3CCN(C)CC3)C(C)C(=O)NC3CCCC3)n2)cc1OC (stereo not drawn)	> 25	
O=C(CN(C(=O)Cn1nnc(-c2ccc3c(c2)OCO3)n1)C1CCCCC1)NC1CCCC1	0.026	
COc1ccc(-c2nc(CC(=O)N(C3CCCCC3)C(C)C(=O)NC3CCCC3)cs2)cc1OC (stereo not drawn)	6.3	
COc1ccccc1-c1nnn(CC(=O)N(C2CCCCC2)C(C)C(=O)NC2CCCC2)n1 (stereo not drawn)	> 25	
CC(C(=O)NC1CCCC1)N(C(=O)Cn1nnc(-c2ccc(F)cc2)n1)C1CCCCC1 (stereo not drawn)	0.13	

SMILES	IC50 [1] [µM]	also measured
COc1ccc(-c2nc(CC(=O)N(C3CCCCC3)C(C)C(=O)NC3CCCC3)co2)cc1OC (stereo not drawn)	0.13	
CC(C(=O)NC1CCCC1)N(C(=O)Cn1nnc(-c2ccccc2F)n1)C1CCCCC1 (stereo not drawn)	0.62	
CC(C(=O)NC1CCCC1)N(C(=O)Cn1nnc(-c2cccc(F)c2)n1)C1CCCCC1 (stereo not drawn)	0.38	
COc1ccc(-c2nnn(CC(=O)N(CC3CCCCC3)C(C)C(=O)NC3CCCC3)n2)cc1OC (stereo not drawn)	1.6	
COc1ccc(-c2nnn(CC(=O)N(C3CCCCC3)C(C)C(=O)NC(C)(C)C)n2)cc1OC (stereo not drawn)	17	
COc1ccc(-c2nnn(CC(=O)N(C3CCCC3)C(C)C(=O)NC3CCCC3)n2)cc1OC (stereo not drawn)	0.11	
COc1ccc(-c2nnn(CC(=O)N(C3CCCCC3)C(C)C(=O)NC3CC3)n2)cc1OC (stereo not drawn)	0.42	
COc1ccc(-c2nnn(CC(=O)N(C3CCCCC3)C(C)C(=O)NC3CCCC3)n2)cc1OC (stereo not drawn)	0.055	Activity (CHO [9]): Non-toxic; solubility kinetic at 24 h, 100 µM [2]: 114 µM (≈ 55.2 µg/mL)
COc1ccc(-c2cc(CC(=O)N(C3CCCCC3)C(C)C(=O)NC3CCCC3)no2)cc1OC (stereo not drawn)	0.023	
COc1ccc(-c2nnn(CC(=O)N(C3CC3)C(C)C(=O)NC3CCCC3)n2)cc1OC (stereo not drawn)	7.5	
COc1ccc(-c2nnn(CC(=O)N(C3CCCCC3)C(C)(C)C(=O)NC3CCCC3)n2)cc1OC	19	
CC(C(=O)NC1CCCC1)N(C(=O)Cn1nnc(-c2ccc3c(c2)OCO3)n1)C1CCOCC1 (stereo not drawn)	0.84	
CC(C(=O)NC1CCCC1)N(C(=O)Cc1ccccc1)C1CCCCC1 (stereo not drawn)	37	
COc1ccc(-c2nnn(CC(=O)N(C3CCCCC3)C(C)C(=O)NC3CCCCC3)n2)cc1OC (stereo not drawn)	0.2	
CC(C(=O)NC1CCCC1)N(C(=O)Cn1nnc(-c2ccc(Cl)c(Cl)c2)n1)C1CCCCC1 (stereo not drawn)	0.18	
CC(C(=O)NC1CCCC1)N(C(=O)Cn1nnc(-c2ccccc2)n1)C1CCCCC1 (stereo not drawn)	0.37	
CC(C(=O)NC1CCCC1)N(C(=O)Cn1nnc(-c2ccc3c(c2)OCO3)n1)C1CCCCC1 (stereo not drawn)	0.027	
